Data reported in ChEMBL document CHEMBL1133143, “Calpain inhibitors based on the quiescent affinity label concept: high rates of calpain inactivation with leaving groups derived from N-hydroxy peptide coupling reagents” (Bioorg Med Chem Lett, 2000).
Residues, ends and D or L forms follow the SMILES beside them. *: point of attachment. Cbz = O=C(OCc1ccccc1)*; CH2F = FC*

Columns and labels:
[1] = target: Cathepsin B (Homo sapiens) (UniProt P07858); assay: Ratio of second order rate constant of calpain I to that of cathepsinB
[2] = target: Cathepsin B (Homo sapiens) (UniProt P07858); assay: Second order rate constant for inactivation of human liver cathepsin B was reported
In short: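 Human liver cathepsin B inactivation was run by an analogous progress-curve method (substrate plus inhibitor) under published assay conditions. The second-order rate constant came from progress-curve analysis. Inhibitor was added as quickly as possible before measurement because of limited aqueous stability.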

[3] = target: T1, Calpain-1 catalytic subunit (Homo sapiens) (UniProt P07384); assay: Second order rate constant for inactivation of recombinant human Calpain 1 was reported
T1 sequence (whole entry): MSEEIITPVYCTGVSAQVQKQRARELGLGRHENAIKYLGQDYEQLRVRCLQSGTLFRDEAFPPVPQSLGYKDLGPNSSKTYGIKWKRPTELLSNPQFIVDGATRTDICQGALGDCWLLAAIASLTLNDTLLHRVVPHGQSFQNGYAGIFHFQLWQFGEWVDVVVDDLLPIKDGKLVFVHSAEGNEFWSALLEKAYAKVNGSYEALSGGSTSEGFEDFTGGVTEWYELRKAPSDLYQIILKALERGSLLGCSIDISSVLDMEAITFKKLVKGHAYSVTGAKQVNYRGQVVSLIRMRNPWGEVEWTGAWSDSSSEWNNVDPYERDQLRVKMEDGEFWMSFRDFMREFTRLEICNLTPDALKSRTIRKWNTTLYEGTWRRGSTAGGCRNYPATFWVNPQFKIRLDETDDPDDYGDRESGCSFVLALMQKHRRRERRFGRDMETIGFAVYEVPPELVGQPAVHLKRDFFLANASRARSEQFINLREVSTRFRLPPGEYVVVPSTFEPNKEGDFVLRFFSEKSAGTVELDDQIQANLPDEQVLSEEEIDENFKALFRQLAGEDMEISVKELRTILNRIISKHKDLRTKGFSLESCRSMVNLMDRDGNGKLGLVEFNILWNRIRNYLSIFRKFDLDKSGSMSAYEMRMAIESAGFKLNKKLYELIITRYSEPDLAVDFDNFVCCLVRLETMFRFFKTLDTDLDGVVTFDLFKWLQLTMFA
In short: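 Started with 5 mM CaCl2 at ambient temperature. Fluorescence (ex 340/em 440 nm) was recorded continuously. kobs came from an exponential fit, and k2 from the kobs-vs-[I] slope with a (1+S/Km) correction.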

[4] = target: Cathepsin B (Homo sapiens) (UniProt P07858); assay: Percent inhibition of recombinant calpain I after 5 min of incubation with 10 uM compound
In short: (§1)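 Single-concentration test: 10 inhibitor, 5 min incubation, then percent inhibition of recombinant human calpain I activity measured by the fluorogenic Suc-Leu-Tyr-MNA assay (ex 340/em 440 nm) in Ca2+-initiated buffer at ambient temperature.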

[5] = target: T1, Calpain-1 catalytic subunit (Homo sapiens); assay: Percent inhibition of recombinant Calpain 1 after 5 min of incubation with 10 uM compound; in short: as §1

| SMILES | Ratio [1] | K obs / 1 [2] [M⁻¹ s⁻¹] | K obs / 1 [3] [M⁻¹ s⁻¹] | inhibition [4] [%] | inhibition [5] [%] |
| --- | --- | --- | --- | --- | --- |
| CC(C)CC(NC(=O)OCc1ccccc1)C(=O)NC(Cc1ccccc1)C(=O)COn1nnc2cccnc21 (stereo not given) | 1.7 | 107000 | 184000 |  |  |
| CC(C)CC(NC(=O)OCc1ccccc1)C(=O)NC(CC(C)C)C(=O)NC(Cc1ccccc1)C(=O)COn1nnc2ccccc21 (stereo not given) |  |  | 524000 | 32 |  |
| CCC(NC(=O)C(CC(C)C)NC(=O)OCc1ccccc1)C(=O)COn1nnc2ccccc21 (stereo not given) | 0.14 | 443000 | 63000 |  |  |
| CC(C)CC(NC(=O)OCc1ccccc1)C(=O)NC(Cc1ccccc1)C(=O)Cn1nnc2ccccc21 (stereo not given) |  |  |  |  | 83 |

More lines, now with the values ahead:

| Ratio [1] | K obs / 1 [2] [M⁻¹ s⁻¹] | K obs / 1 [3] [M⁻¹ s⁻¹] | inhibition [4] [%] | inhibition [5] [%] | SMILES |
| --- | --- | --- | --- | --- | --- |
| 0.14 | 6900 | 1000 |  |  | CC(C)CC(NC(=O)OCc1ccccc1)C(=O)NC(Cc1ccccc1)C(=O)CON1C(=O)C2C3C=CC(C3)C2C1=O (stereo not given) |
|  |  |  |  | 32 | CC(C)CC(NC(=O)OCc1ccccc1)C(=O)NC(Cc1ccccc1)C(=O)CON1C(=O)c2ccccc2C1=O (stereo not given) |
| 454 | 300 | 136000 |  |  | CC(C)CC(NC(=O)OCc1ccccc1)C(=O)NC(Cc1ccccc1)C(=O)CF (stereo not drawn) (Cbz-Leu-Phe-CH2F; configuration not given here) |
| 2.7 | 118000 | 320000 |  |  | CC(C)CC(NC(=O)OCc1ccccc1)C(=O)NC(Cc1ccccc1)C(=O)COn1nnc2ccccc21 (stereo in doubt; 1d) |
|  |  | 5800 |  |  | CC(C)CC(NC(=O)OCc1ccccc1)C(=O)NC(Cc1ccccc1)C(=O)CON1C(=O)CCC1=O (stereo not given) |
